Data published in ChEMBL document CHEMBL3243966, “Synthesis of substituted 1-hydroxy-2-naphthanilides as potential cestodicidal agents” (J Med Chem, 1978).
Active and inactive are the calls of the source. The calls are words filed in the database; no cut-off is given here.

How the values were obtained:
Rodentolepis nana [1] = test: Cestodicidal activity against Hymenolepis nana infected in po dosed rat assessed as […] after 3 days; assay type: functional; conditions: 72 h, read-out: MED
Rodentolepis nana [2] = test: Cestodicidal activity against Hymenolepis nana infected in rat assessed as reduction in 98 to 100% of worm load at 250 mg/kg, po after 3 days; assay type: functional, organism-based; parameters: dose 250 mg/kg
Procedure, shortened: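 Newly weaned male Freiburg-strain rats (25-30 g) infected orally with 200 viable H. nana ova; faecal ova-positive animals treated on day 15 after overnight fast. Single oral dose, starting at 250 mg/kg, then 100, 50, 13, 7.5 mg/kg; three treated, three untreated controls per group. Sacrificed day 3 post-treatment after fasting; small intestine worms collected and scored. Minimum effective dose: lowest giving score ≤10% of control.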

Rattus norvegicus [3] = test: Toxicity in rat at 5 g/kg, ip assessed as mortality; assay type: organism-based; conditions: in vivo, 5000 mg/kg
Rattus norvegicus [4] = test: Toxicity in rat at 5 g/kg, po; assay type: organism-based; conditions: in vivo, 5000 mg/kg
Canis familiaris [5] = test: Toxicity in ip dosed dog; assay type: organism-based, Canis lupus familiaris; conditions: in vivo
Procedure, shortened: (§1)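 Acute toxicity study in Mastomys natalensis and dogs, with the compound given orally or intraperitoneally.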

Rattus norvegicus [6] = test: Toxicity in rat at 5 g/kg, ip; assay type: organism-based; conditions: in vivo, 5000 mg/kg
Mastomys natalensis [7] = test: Toxicity in ip dosed natal multimammate mouse; assay type: organism-based; conditions: in vivo; procedure, shortened: as §1
Mastomys natalensis [8] = test: Toxicity in po dosed natal multimammate mouse; assay type: organism-based; conditions: in vivo; procedure, shortened: as §1
Rattus norvegicus [9] = test: Toxicity in rat infected with Hymenolepis nana at 1 g/kg; assay type: organism-based; conditions: in vivo, 1000 mg/kg
Procedure, shortened: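 Young rats infected with H. nana received 1 g/kg, and tolerance was assessed.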

Rattus norvegicus [10] = test: Toxicity in rat at 5 g/kg, po assessed as mortality; assay type: organism-based; conditions: in vivo, 5000 mg/kg
Taenia = test: Cestodicidal activity against Taenia species infected in dog assessed as reduction in worm load at 10 mg/kg, po relative to control; assay type: functional; parameters: scale not given: the % may be the effect or the level left
Procedure, shortened: (§2)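 Single oral 10 mg/kg dose, with worm-load reduction as the read-out. H. diminuta was tested in rats; Taenia sp. was tested in naturally infected dogs.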

[11] = Cestodicidal activity against Hymenolepis diminuta infected in rat assessed as reduction in worm load at 10 mg/kg, po relative to control; assay type: functional; parameters: scale not given: the % may be the effect or the level left; procedure, shortened: as §2
Canis familiaris [12] = test: Toxicity in po dosed dog; assay type: organism-based, Canis lupus familiaris; conditions: in vivo; procedure, shortened: as §1

Structure (SMILES) | Activity (Rodentolepis nana [2]) | other results
O=C(Nc1ccc([N+](=O)[O-])cc1)c1cc(Br)c2ccccc2c1O |  | minimal effective dose (Rodentolepis nana [1]): 100 mg/kg
CC1CCCN(c2ccc(NC(=O)c3ccc4ccccc4c3O)cc2[N+](=O)[O-])C1 (stereo not given) | inactive | 
O=c1c2ccc3ccccc3c2oc(=S)n1-c1ccc(Cl)c([N+](=O)[O-])c1 | inactive | 
O=c1oc2c(ccc3ccccc32)c(=O)n1-c1ccccc1[N+](=O)[O-] | inactive | 
O=c1oc2c(ccc3ccccc32)c(=O)n1-c1ccc([N+](=O)[O-])cc1Cl | inactive | 
O=c1c2ccc3ccccc3c2oc(=S)n1-c1ccccc1[N+](=O)[O-] | inactive | 
O=c1c2ccc3ccccc3c2oc(=S)n1-c1ccc([N+](=O)[O-])cc1Cl | inactive | 
O=C(Nc1ccc([N+](=O)[O-])cc1Cl)c1cc(Br)c2ccccc2c1O |  | minimal effective dose (Rodentolepis nana [1]): 13 mg/kg
O=C(Nc1ccc(Cl)cc1Cl)c1ccc2ccccc2c1O | inactive | 
O=c1c2ccc3ccccc3c2oc(=S)n1-c1ccc(Cl)cc1Cl | inactive | 
Nc1ccccc1NC(=O)c1cc(Br)c2ccccc2c1O | inactive | 
O=C(Nc1ccc(Cl)c(N=C=S)c1)c1cc(Br)c2ccccc2c1O |  | minimal effective dose (Rodentolepis nana [1]): 100 mg/kg
Nc1ccc(NC(=O)c2cc(Br)c3ccccc3c2O)cc1 | inactive | 
O=c1c2ccc3ccccc3c2oc(=S)n1-c1ccc(Cl)cc1[N+](=O)[O-] | inactive | 
O=c1c2cc(Br)c3ccccc3c2oc(=S)n1-c1ccc([N+](=O)[O-])cc1 | inactive | 
O=C(Nc1ccc([N+](=O)[O-])cc1)c1ccc2ccccc2c1O | inactive | 
Nc1cc(NC(=O)c2ccc3ccccc3c2O)ccc1Cl | inactive | 
Nc1cc(Cl)ccc1NC(=O)c1ccc2ccccc2c1O | inactive | 
O=c1oc2c(ccc3ccccc32)c(=O)n1-c1ccc(Cl)c([N+](=O)[O-])c1 | inactive | 
O=C(Nc1ccc([N+](=O)[O-])cc1Cl)c1ccc2ccccc2c1O | inactive | 
O=C(Nc1ccc(N=C=S)cc1)c1ccc2ccccc2c1O |  | minimal effective dose (Rodentolepis nana [1]): 100 mg/kg
O=C(Nc1ccc(Cl)c([N+](=O)[O-])c1)c1ccc2ccccc2c1O | inactive | 
O=C(Nc1ccc(N2CCCC2)c([N+](=O)[O-])c1)c1ccc2ccccc2c1O | inactive | 
CC1CCN(c2ccc(NC(=O)c3ccc4ccccc4c3O)cc2[N+](=O)[O-])CC1 | inactive | 
O=c1oc2c(ccc3ccccc32)c(=O)n1-c1ccc(Cl)cc1Cl | inactive | 

Structure (SMILES) | Activity (Rodentolepis nana [2]) | other results
O=c1c2cc(Br)c3ccccc3c2oc(=S)n1-c1ccc(Cl)cc1[N+](=O)[O-] | inactive | 
O=C(Nc1ccc(Cl)cc1[N+](=O)[O-])c1ccc2ccccc2c1O | inactive | 
O=c1c2cc(Br)c3ccccc3c2oc(=S)n1-c1ccc([N+](=O)[O-])cc1Cl | inactive | 
O=C(Nc1ccc(N2CCCCC2)c([N+](=O)[O-])c1)c1ccc2ccccc2c1O | inactive | 
O=c1oc2c(cc(Br)c3ccccc32)c(=O)n1-c1ccc(Cl)cc1Cl | inactive | 
O=C(Nc1ccccc1[N+](=O)[O-])c1ccc2c(Br)cccc2c1O |  | minimal effective dose (Rodentolepis nana [1]): 250 mg/kg
Nc1ccc(NC(=O)c2ccc3ccccc3c2O)cc1 | inactive | 
Nc1ccc(NC(=O)c2ccc3ccccc3c2O)c(Cl)c1 | inactive | 
O=C(Nc1ccc(N=C=S)cc1Cl)c1cc(Br)c2ccccc2c1O |  | minimal effective dose (Rodentolepis nana [1]): 250 mg/kg
O=c1c2ccc3ccccc3c2oc(=S)n1-c1ccc([N+](=O)[O-])cc1 | inactive | 
O=C(Nc1ccccc1[N+](=O)[O-])c1ccc2ccccc2c1O | inactive | 
O=C(Nc1ccc(Cl)cc1[N+](=O)[O-])c1cc(Br)c2ccccc2c1O |  | minimal effective dose (Rodentolepis nana [1]): 250 mg/kg
O=c1c2cc(Br)c3ccccc3c2oc(=S)n1-c1ccccc1[N+](=O)[O-] | inactive | 
O=C(Nc1ccc(N2CCN(c3ccccc3)CC2)c([N+](=O)[O-])c1)c1ccc2ccccc2c1O | inactive | 
O=c1oc2c(cc(Br)c3ccccc32)c(=O)n1-c1ccc(Cl)cc1[N+](=O)[O-] | inactive | 
O=C(Nc1ccc(Cl)cc1Cl)c1cc(Br)c2ccccc2c1O |  | minimal effective dose (Rodentolepis nana [1]): 50 mg/kg
Nc1ccc(NC(=O)c2cc(Br)c3ccccc3c2O)c(Cl)c1 | inactive | 
O=c1oc2c(ccc3ccccc32)c(=O)n1-c1ccc([N+](=O)[O-])cc1 | inactive | 
O=C(Nc1ccc(N2CCOCC2)c([N+](=O)[O-])c1)c1ccc2ccccc2c1O | inactive | 
O=C(Nc1ccc(N=C=S)cc1Cl)c1ccc2ccccc2c1O |  | Activity (Rattus norvegicus [3]): Non-toxic; minimal effective dose (Rodentolepis nana [1]): 7.5 mg/kg; Activity (Rattus norvegicus [4]): Non-toxic; Activity (Canis familiaris [5]): Non-toxic; Activity (Rattus norvegicus [6]): Non-toxic; Activity (Mastomys natalensis [7]): Non-toxic; Activity (Mastomys natalensis [8]): Non-toxic; Activity (Rattus norvegicus [9]): Non-toxic; Activity (Rattus norvegicus [10]): Non-toxic; Activity (Taenia): 100%; Activity [11]: 100%; Activity (Canis familiaris [12]): Non-toxic
O=C(Nc1ccc([N+](=O)[O-])cc1Cl)c1cc(Cl)ccc1O [NICLOSAMIDE] |  | minimal effective dose (Rodentolepis nana [1]): 50 mg/kg
Nc1ccccc1NC(=O)c1ccc2ccccc2c1O | inactive | 
CN1CCN(c2ccc(NC(=O)c3ccc4ccccc4c3O)cc2[N+](=O)[O-])CC1 | inactive | 
O=c1oc2c(cc(Br)c3ccccc32)c(=O)n1-c1ccc([N+](=O)[O-])cc1Cl | inactive | 
